Consider 12 compounds from ChEMBL document CHEMBL2146440, “Rearranged benzophenones and prenylated xanthones from Garcinia propinqua twigs” (2012).

For orientation: MIC means the lowest concentration that inhibits growth of the organism.

≈ marks a conversion by molar mass, not a printed value. Calls of active or inactive are those of the source. The calls are words filed in the database; no cut-off is given here.

For experiment [1], the system named is Escherichia coli. As to the kind of experiment: Antibacterial activity against Escherichia coli TISTR 780 by two-fold broth dilution method. The format is functional.
For experiment [2], the system named is Staphylococcus aureus. As to the kind of experiment: Antibacterial activity against Staphylococcus aureus TISTR 1466 at >128 ug/mL by two-fold broth dilution method. The format is functional, organism-based. (Broth dilution looks for growth in wells or tubes with falling amounts of substance.)
Experiment [3] relates to Staphylococcus aureus. As to the kind of experiment: Antibacterial activity against methicillin-resistant Staphylococcus aureus SK1 at >128 ug/mL by two-fold broth dilution method. The format is functional, organism-based. The method, boiled down: (§1)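 MRSA SK1 was tested in a panel with Gram-positive S. aureus TISTR 1466 and Gram-negative E. coli TISTR 780 and S. typhimurium TISTR 292. Values are in μg/mL.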

Experiment [4] has as its system Salmonella typhimurium. Nature of the experiment: Antibacterial activity against Salmonella typhimurium TISTR 292 by two-fold broth dilution method. The class given is functional, Salmonella enterica subsp. enterica serovar Typhimurium.
Experiment [5] relates to Staphylococcus aureus. As to the kind of experiment: Antibacterial activity against Staphylococcus aureus TISTR 1466 by two-fold broth dilution method. The format is functional.
Experiment [6] deals with Staphylococcus aureus. As to the kind of experiment: Antibacterial activity against methicillin-resistant Staphylococcus aureus SK1 by two-fold broth dilution method. The class given is functional. The gist of the method:
as §1

As for `COc1c(O)ccc2c(=O)c3c(O)c4c(c(CC=C(C)C)c3oc12)OC(C)(C)C=C4`, the minimum inhibitory concentration (MIC) in experiment [1] and in experiment [4] (Salmonella enterica) was 128 µg/mL (≈ 313 µM) in each case. Besides, the MIC entry in experiment [2] and in experiment [3] was “inactive” each time.
For the compound `C=CC(C)(C)c1c2c(c(O)c3c(=O)c4ccc(O)c(OC)c4oc13)C=CC(C)(C)O2`, the MIC in experiment [5] was 2 µg/mL (≈ 4.9 µM); in experiment [1], 128 µg/mL (≈ 313 µM); in experiment [6], 4 µg/mL (≈ 9.79 µM); in experiment [4] (Salmonella enterica), 128 µg/mL (≈ 313 µM).
As for `C=C(C)CC[C@@H]1C[C@]23CC4C(C)(C)c5ccccc5C(=O)C45C(=O)[C@@](CC=C(C)C)(C[C@@]1(C)[C@]52O)C3=O` (relative stereo), the MIC in experiment [5], in experiment [1] and in experiment [4] (Salmonella enterica) was 128 µg/mL (≈ 256 µM) in each case. The MIC entry in experiment [3] was “inactive”.
For `C=C(C)CC[C@@H]1C[C@@]2(CC=C(C)C)C(=O)[C@]3(CC=C(C)C)C[C@@]1(C)C2(O)/C(=C(/O)c1ccccc1)C3=O` (relative stereo), the MIC was found to be 64 µg/mL (≈ 127 µM) in experiment [5], 128 µg/mL (≈ 255 µM) in experiment [1], 64 µg/mL (≈ 127 µM) in experiment [6] and 128 µg/mL (≈ 255 µM) in experiment [4] (Salmonella enterica).
Regarding `COc1c(CC=C(C)C)c(O)c2c(=O)c3ccc(O)c(OC)c3oc2c1CC=C(C)C` [DOITUNGGARCINONE C], the MIC in experiment [5], in experiment [1] and in experiment [6] was 128 µg/mL (≈ 302 µM) throughout.
In the case of `COc1c(CC=C(C)C)c(O)c2c(=O)c3ccc(O)c(O)c3oc2c1CC=C(C)C` [DULXANTHONE B], the MIC is 32 µg/mL (≈ 78 µM) in experiment [5], 128 µg/mL (≈ 312 µM) in experiment [1], 16 µg/mL (≈ 39 µM) in experiment [6] and 128 µg/mL (≈ 312 µM) in experiment [4] (Salmonella enterica).
For `CC(C)=CCc1c(O)c(CC=C(C)C)c2oc3c(O)ccc(O)c3c(=O)c2c1O` [GARTANIN], the MIC in experiment [5], in experiment [1] and in experiment [4] (Salmonella enterica) was 128 µg/mL (≈ 323 µM) in each case. Further, the MIC result in experiment [3] is “inactive”.
For `C=CC(C)(C)c1c2c(c(O)c3c(=O)c4ccc(O)c(O)c4oc13)C=CC(C)(C)O2` [MACLURAXANTHONE], the results for the MIC in experiment [5], in experiment [1] and in experiment [6] were 4 µg/mL (≈ 10.1 µM), 128 µg/mL (≈ 325 µM) and 4 µg/mL (≈ 10.1 µM), respectively.
Consider `CC(C)=CCc1c2c(c3oc4c(O)ccc(O)c4c(=O)c3c1O)C=CC(C)(C)O2` [MORUSIGNIN J], for which the MIC in experiment [5] and in experiment [1] was 128 µg/mL (≈ 325 µM) throughout.
For the compound `CN[C@H](CC(C)C)C(=O)N[C@H]1C(=O)N[C@@H](CC(N)=O)C(=O)N[C@H]2C(=O)N[C@H]3C(=O)N[C@H](C(=O)N[C@H](C(=O)O)c4cc(O)cc(O)c4-c4cc3ccc4O)[C@H](O)c3ccc(c(Cl)c3)Oc3cc2cc(c3O[C@@H]2O[C@H](CO)[C@@H](O)[C@H](O)[C@H]2O[C@H]2C[C@](C)(N)[C@H](O)[C@H](C)O2)Oc2ccc(cc2Cl)[C@H]1O` [VANCOMYCIN], the MIC in experiment [5] came to 0.25 µg/mL (≈ 0.173 µM).
As to `C=C(C)CC[C@@H]1C[C@]2(CC=C(C)C)C(=O)/C(=C(\O)c3ccccc3)C(=O)[C@]3(CC=C(C)C)C[C@@]1(C)O[C@@]32O` [XEROPHENONE A], the MIC result in experiment [5] is “inactive”. The MIC in experiment [1], in experiment [6] and in experiment [4] (Salmonella enterica) was 128 µg/mL (≈ 247 µM) throughout.
In the case of GENTAMICIN, the MIC in experiment [1] came to 0.25 µg/mL; in experiment [4] (Salmonella enterica subsp. enterica serovar Typhimurium) it was 0.125 µg/mL.
